Data taken from ChEMBL document CHEMBL1687843, “Detection of NDM-1-producing Klebsiella pneumoniae in Kenya” (2011).
In brackets after ≈: the same amount, converted by molar mass. Activity calls are given as the source filed them. The rule behind the calls is not given here.

Tests used:
Klebsiella pneumoniae [1] = assay: Antibacterial activity against carbapenem-resistant Klebsiella pneumoniae isolate 4 expressing beta-lactamase NDM-1 obtained from urine of patient by liquid microdilution method; assay type: functional; conditions: for MIC: isolate 4, Urine
Procedure, shortened: (§1)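 Liquid broth microdilution at 37°C gives the MIC against each clinical isolate; results are interpreted per CLSI guidelines.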

Klebsiella pneumoniae [2] = assay: Antibacterial activity against carbapenem-resistant Klebsiella pneumoniae isolate 5 expressing beta-lactamase NDM-1 obtained from urine of patient by liquid microdilution method; assay type: functional; conditions: for MIC: isolate 5, Urine; procedure, shortened: as §1
Klebsiella pneumoniae [3] = assay: Antibacterial activity against carbapenem-resistant Klebsiella pneumoniae isolate 7 expressing beta-lactamase NDM-1 obtained from urine of patient by liquid microdilution method; assay type: functional; conditions: for MIC: isolate 7, Urine; procedure, shortened: as §1
Escherichia coli [4] = assay: Antimicrobial activity against Escherichia coli J53; assay type: functional
Procedure, shortened: (§2)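 Strains: azide-resistant E. coli J53 recipient and its transconjugant. The transconjugant came from conjugation with K. pneumoniae Kp7 donor, selected on ceftazidime (30 µg/ml) plus azide (100 µg/ml). MICs were by Etest on Mueller-Hinton agar and by liquid microdilution at 37°C, interpreted per CLSI.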

Escherichia coli [5] = assay: Antimicrobial activity against Escherichia coli J53 harboring Klebsiella pneumoniae Kp7 beta-lactamase NDM-1; assay type: functional; procedure, shortened: as §2
Klebsiella pneumoniae [6] = assay: Antibacterial activity against carbapenem-resistant Klebsiella pneumoniae isolate 1 expressing beta-lactamase NDM-1 obtained from urine of patient by Etest; assay type: functional; conditions: for MIC: isolate 1, Urine
Procedure, shortened: (§3)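 Etest strips on Mueller-Hinton agar at 37°C give the MIC against each clinical isolate; susceptibility is interpreted per CLSI guidelines.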

Klebsiella pneumoniae [7] = assay: Antibacterial activity against carbapenem-resistant Klebsiella pneumoniae isolate 2 expressing beta-lactamase NDM-1 obtained from urine of patient by Etest; assay type: functional; conditions: for MIC: isolate 2, Urine; procedure, shortened: as §3
Klebsiella pneumoniae [8] = assay: Antibacterial activity against carbapenem-resistant Klebsiella pneumoniae isolate 3 expressing beta-lactamase NDM-1 obtained from urine of patient by Etest; assay type: functional; conditions: for MIC: isolate 3, Urine; procedure, shortened: as §3
Klebsiella pneumoniae [9] = assay: Antibacterial activity against carbapenem-resistant Klebsiella pneumoniae isolate 4 expressing beta-lactamase NDM-1 obtained from urine of patient by Etest; assay type: functional; conditions: for MIC: isolate 4, Urine; procedure, shortened: as §3
Klebsiella pneumoniae [10] = assay: Antibacterial activity against carbapenem-resistant Klebsiella pneumoniae isolate 5 expressing beta-lactamase NDM-1 obtained from urine of patient by Etest; assay type: functional; conditions: for MIC: isolate 5, Urine; procedure, shortened: as §3
Klebsiella pneumoniae [11] = assay: Antibacterial activity against carbapenem-resistant Klebsiella pneumoniae isolate 7 expressing beta-lactamase NDM-1 obtained from urine of patient by Etest; assay type: functional; conditions: for MIC: isolate 7, Urine; procedure, shortened: as §3
Klebsiella pneumoniae [12] = assay: Antibacterial activity against carbapenem-resistant Klebsiella pneumoniae isolate 1 expressing beta-lactamase NDM-1 obtained from urine of patient by liquid microdilution method; assay type: functional; conditions: for MIC: isolate 1, Urine; procedure, shortened: as §1
Klebsiella pneumoniae [13] = assay: Antibacterial activity against carbapenem-resistant Klebsiella pneumoniae isolate 2 expressing beta-lactamase NDM-1 obtained from urine of patient by liquid microdilution method; assay type: functional; conditions: for MIC: isolate 2, Urine; procedure, shortened: as §1
Klebsiella pneumoniae [14] = assay: Antibacterial activity against carbapenem-resistant Klebsiella pneumoniae isolate 3 expressing beta-lactamase NDM-1 obtained from urine of patient by liquid microdilution method; assay type: functional; conditions: for MIC: isolate 3, Urine; procedure, shortened: as §1
Klebsiella pneumoniae [15] = assay: Antibacterial activity against carbapenem-resistant Klebsiella pneumoniae isolate 6 expressing beta-lactamase NDM-1 obtained from urethral pus of patient by Etest; conditions: for MIC: isolate 6, Urethral pus
Klebsiella pneumoniae [16] = assay: Antibacterial activity against carbapenem-resistant Klebsiella pneumoniae isolate 6 expressing beta-lactamase NDM-1 obtained from urethral pus of patient by liquid microdilution method; conditions: for MIC: isolate 6, Urethral pus

Row | SMILES | MIC (Klebsiella pneumoniae [1]) [µg/mL] | MIC (Klebsiella pneumoniae [2]) [µg/mL] | MIC (Klebsiella pneumoniae [3]) [µg/mL] | MIC (Escherichia coli [4]) [µg/mL] | MIC (Escherichia coli [5]) [µg/mL] | MIC (Klebsiella pneumoniae [6]) [µg/mL] | MIC (Klebsiella pneumoniae [7]) [µg/mL] | MIC (Klebsiella pneumoniae [8]) [µg/mL] | MIC (Klebsiella pneumoniae [9]) [µg/mL] | MIC (Klebsiella pneumoniae [10]) [µg/mL] | MIC (Klebsiella pneumoniae [11]) [µg/mL] | MIC (Klebsiella pneumoniae [12]) [µg/mL] | MIC (Klebsiella pneumoniae [13]) [µg/mL] | MIC (Klebsiella pneumoniae [14]) [µg/mL] | MIC (Klebsiella pneumoniae [15]) [µg/mL] | MIC (Klebsiella pneumoniae [16]) [µg/mL] | Activity (Klebsiella pneumoniae [1]) | Activity (Klebsiella pneumoniae [2]) | Activity (Klebsiella pneumoniae [3]) | Activity (Klebsiella pneumoniae [6]) | also measured
1 | C[C@@H](O)[C@H]1C(=O)N2C(C(=O)O)=C(S[C@@H]3CN[C@H](C(=O)N(C)C)C3)[C@H](C)[C@H]12 [MEROPENEM] | > 32 | > 32 | > 32 | 0.12 (≈ 0.313 µM) | 1.5 (≈ 3.91 µM) | > 32 | > 32 | > 32 | > 32 | > 32 | > 32 | > 32 | > 32 | > 32 | > 32 | > 32 | – | – | – | – | –
2 | O=C1CN(/N=C/c2ccc([N+](=O)[O-])o2)C(=O)N1 | – | – | – | – | – | – | – | – | – | – | – | – | – | – | – | – | inactive | inactive | inactive | inactive | Activity (Klebsiella pneumoniae [7]): inactive; Activity (Klebsiella pneumoniae [8]): inactive; Activity (Klebsiella pneumoniae [9]): inactive; Activity (Klebsiella pneumoniae [10]): inactive; Activity (Klebsiella pneumoniae [11]): inactive; Activity (Klebsiella pneumoniae [12]): inactive; Activity (Klebsiella pneumoniae [13]): inactive; Activity (Klebsiella pneumoniae [14]): inactive; Activity (Klebsiella pneumoniae [15]): inactive; Activity (Klebsiella pneumoniae [16]): inactive
3 | C[C@@H](O)[C@H]1C(=O)N2C(C(=O)O)=C(S[C@@H]3CN[C@H](CNS(N)(=O)=O)C3)[C@H](C)[C@H]12 [DORIPENEM] | > 32 | > 32 | > 32 | 0.12 (≈ 0.285 µM) | 1.5 (≈ 3.57 µM) | > 32 | > 32 | > 32 | > 32 | > 32 | > 32 | > 32 | > 32 | > 32 | > 32 | > 32 | – | – | – | – | –
4 | CO[C@H]1/C=C/O[C@@]2(C)Oc3c(C)c(O)c4c(O)c(c(/C=N/N5CCN(C)CC5)c(O)c4c3C2=O)NC(=O)/C(C)=C\C=C\[C@H](C)[C@H](O)[C@@H](C)[C@@H](O)[C@@H](C)[C@H](OC(C)=O)[C@@H]1C [RIFAMPIN] | > 32 | > 32 | > 32 | – | – | > 32 | > 32 | > 32 | > 32 | > 32 | > 32 | > 32 | > 32 | > 32 | > 32 | > 32 | – | – | – | – | –
5 | CN(C)c1cc(NC(=O)CNC(C)(C)C)c(O)c2c1C[C@H]1C[C@H]3[C@H](N(C)C)C(O)=C(C(N)=O)C(=O)[C@@]3(O)C(O)=C1C2=O [TIGECYCLINE] | – | – | – | – | – | 0.5 (≈ 0.854 µM) | 0.5 (≈ 0.854 µM) | 0.5 (≈ 0.854 µM) | 0.5 (≈ 0.854 µM) | 0.5 (≈ 0.854 µM) | 0.5 (≈ 0.854 µM) | – | – | – | 0.5 (≈ 0.854 µM) | – | – | – | – | – | –
6 | C[C@@H]1O[C@@H]1P(=O)(O)O | – | – | – | – | – | – | – | – | – | – | – | – | – | – | – | – | inactive | inactive | inactive | inactive | Activity (Klebsiella pneumoniae [7]): inactive; Activity (Klebsiella pneumoniae [8]): inactive; Activity (Klebsiella pneumoniae [9]): inactive; Activity (Klebsiella pneumoniae [10]): inactive; Activity (Klebsiella pneumoniae [11]): inactive; Activity (Klebsiella pneumoniae [12]): inactive; Activity (Klebsiella pneumoniae [13]): inactive; Activity (Klebsiella pneumoniae [14]): inactive; Activity (Klebsiella pneumoniae [15]): inactive; Activity (Klebsiella pneumoniae [16]): inactive
7 | C[C@@H](O)[C@H]1C(=O)N2C(C(=O)O)=C(SCCNC=N)C[C@H]12 [IMIPENEM ANHYDROUS] | > 32 | > 32 | > 32 | 0.12 (≈ 0.401 µM) | 4 (≈ 13.4 µM) | > 32 | > 32 | > 32 | > 32 | > 32 | > 32 | > 32 | > 32 | > 32 | > 32 | > 32 | – | – | – | – | –
8 | C[C@@H](O)[C@H]1C(=O)N2C(C(=O)O)=C(S[C@@H]3CN[C@H](C(=O)Nc4cccc(C(=O)O)c4)C3)[C@H](C)[C@H]12 [ERTAPENEM] | > 32 | > 32 | > 32 | 0.12 (≈ 0.252 µM) | 1.5 (≈ 3.15 µM) | > 32 | > 32 | > 32 | > 32 | > 32 | > 32 | > 32 | > 32 | > 32 | > 32 | > 32 | – | – | – | – | –
9 | O=C(N[C@H](CO)[C@H](O)c1ccc([N+](=O)[O-])cc1)C(Cl)Cl | – | – | – | – | – | – | – | – | – | – | – | – | – | – | – | – | inactive | inactive | inactive | inactive | Activity (Klebsiella pneumoniae [7]): inactive; Activity (Klebsiella pneumoniae [8]): inactive; Activity (Klebsiella pneumoniae [9]): inactive; Activity (Klebsiella pneumoniae [10]): inactive; Activity (Klebsiella pneumoniae [11]): inactive; Activity (Klebsiella pneumoniae [12]): inactive; Activity (Klebsiella pneumoniae [13]): inactive; Activity (Klebsiella pneumoniae [14]): inactive; Activity (Klebsiella pneumoniae [15]): inactive; Activity (Klebsiella pneumoniae [16]): inactive
